From ChEMBL document CHEMBL4257584, “Sterol 14α-Demethylase Structure-Based Optimization of Drug Candidates for Human Infections with the Protozoan Trypanosomatidae” (J Med Chem, 2018)
The source made the active and inactive calls. The rule behind the calls is not given here.

Columns and labels:
[1] = Hepatic clearance in CD1 mouse liver microsomes at 1 uM preincubated for 5 mins followed by NADPH addition and measured after 45 mins by LC/MS/MS analysis; format: ADME, microsome
[2] = Hepatic clearance in Sprague-Dawley rat liver microsomes at 1 uM preincubated for 5 mins followed by NADPH addition and measured after 45 mins by LC/MS/MS analysis; format: ADME, microsome
Method in brief: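 Pooled liver microsomes at 0.5 mg/mL: human (mixed gender), male Sprague-Dawley rat, or male CD-1 mouse, with test compound at 1 μM, triplicate. In vitro t1/2 is scaled to CLint (45 mg microsomes/g liver; 45 g liver/kg scaling factor). CLhep uses well-stirred model with hepatic blood flow 21 (human), 70 (rat), 90 (mouse) mL/min/kg.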

[3] = system: Mus musculus; test: Drug metabolism in mouse plasma assessed as glucuronidation of the N-pyridinyl site formation at 25 mg/kg, po by HPLC analysis; format: ADME, organism-based; conditions: in vivo
[4] = Drug uptake in BALB/c mouse lungs at 25 mg/kg, po via gavage measured after 4 hrs post dose by […]; format: ADME, organism-based, Lung; conditions: read-out: Drug uptake
Method in brief: (§1)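 BALB/c mice get a single oral gavage dose of 25 mg/kg; tissues are collected 4 h post-dose. About 100 mg tissue is diluted 5-fold in PBS and homogenized. Homogenate is extracted as for plasma (ketoconazole internal standard, acetonitrile extraction) and quantified by HPLC-UV at 291 nm, 0.1 μM detection limit, n=2.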

[5] = Drug uptake in BALB/c mouse liver at 25 mg/kg, po via gavage measured after 4 hrs post dose by […]; format: ADME, organism-based; conditions: read-out: Drug uptake; method in brief: as §1
[6] = Lipophilicity, log P of the compound; format: physicochemical; conditions: octanol/water
[7] = Intrinsic clearance in Sprague-Dawley rat liver microsomes at 1 uM preincubated for 5 mins followed by NADPH addition and measured after 45 mins by LC/MS/MS analysis; format: ADME, microsome; conditions: read-out: CLH
[8] = Half life in CD1 mouse liver microsomes at 1 uM preincubated for 5 mins followed by NADPH addition and measured by LC/MS/MS analysis; format: ADME, microsome
[9] = Intrinsic clearance in CD1 mouse liver microsomes at 1 uM preincubated for 5 mins followed by NADPH addition and measured after 45 mins by LC/MS/MS analysis; format: ADME, microsome; conditions: read-out: CLH
[10] = Half life in human liver microsomes at 1 uM preincubated for 5 mins followed by NADPH addition and measured by LC/MS/MS analysis; format: ADME, microsome
[11] = Maximum plasma concentration in BALB/c mouse at 25 mg/kg, po via gavage by […]; format: ADME, organism-based; design: dose 25 mg/kg, route oral
Method in brief: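 Single oral gavage dose of 25 mg/kg in BALB/c mice; blood sampled at 1, 2, 4, 6, 10, 16, 24 h. Plasma is diluted in PBS with ketoconazole internal standard, extracted with 80% acetonitrile, dried and redissolved. Analysed by reversed-phase HPLC with UV at 291/250 nm, 0.1 μM detection limit. Lifetime is time until undetectable.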

[12] = Drug uptake in BALB/c mouse heart at 25 mg/kg, po via gavage measured after 4 hrs post dose by […]; format: ADME, organism-based; conditions: read-out: Drug uptake; method in brief: as §1
[13] = Drug uptake in BALB/c mouse brain at 25 mg/kg, po via gavage measured after 4 hrs post dose by […]; format: ADME, organism-based; conditions: read-out: Drug uptake; method in brief: as §1
[14] = Drug uptake in BALB/c mouse spleen at 25 mg/kg, po via gavage measured after 4 hrs post dose by […]; format: ADME, organism-based; conditions: read-out: Drug uptake; method in brief: as §1
[15] = Drug uptake in BALB/c mouse blood at 25 mg/kg, po via gavage measured after 4 hrs post dose by […]; format: ADME, organism-based; conditions: read-out: Drug uptake; method in brief: as §1
[16] = Intrinsic clearance in human liver microsomes at 1 uM preincubated for 5 mins followed by NADPH addition and measured after 45 mins by LC/MS/MS analysis; format: ADME, microsome; conditions: read-out: CLH
[17] = Half life in Sprague-Dawley rat liver microsomes at 1 uM preincubated for 5 mins followed by NADPH addition and measured by LC/MS/MS analysis; format: ADME, microsome
[18] = Hepatic clearance in human liver microsomes at 1 uM preincubated for 5 mins followed by NADPH addition and measured after 45 mins by LC/MS/MS analysis; format: ADME, microsome
[19] = Drug uptake in BALB/c mouse lungs at 25 mg/kg, po via gavage measured after 2 hrs post dose by LC-MS analysis; format: ADME, organism-based, Lung; conditions: in vivo
[20] = Drug uptake in BALB/c mouse intestine at 25 mg/kg, po via gavage measured after 2 hrs post dose by LC-MS analysis; format: ADME, organism-based; conditions: read-out: Drug uptake
[21] = biological target: Sterol 14-alpha demethylase (Trypanosoma cruzi (strain CL Brener)) (UniProt Q7Z1V1); test: Inhibition of Trypanosoma cruzi Y CYP51 expressed in Escherichia coli using [3-3H]-eburicol as substrate after 60 mins by LC-MS analysis
Method in brief: (§2)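 Reconstituted reaction: 1 μM purified CYP51, 2 μM T. brucei NADPH-P450 reductase, 100 μM dilauroylphosphatidylcholine, isocitrate dehydrogenase/isocitrate regeneration, 50 mM K phosphate pH 7.2, 10% glycerol. [3-3H]sterol substrate at 50 μM final (eburicol for T. cruzi; obtusifoliol for T. brucei and L. infantum) with inhibitor at 1.1 μM final. Preincubate 60 s at 37 °C, start with 100 μM NADPH, run 60 min, EtOAc extraction. Gives % inhibition of 14α-demethylation, triplicate, mean ± SD.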

[22] = Drug uptake in BALB/c mouse brain at 25 mg/kg, po via gavage measured after 4 hrs post dose by LC-MS analysis; conditions: in vivo
[23] = biological target: Putative lanosterol 14-alpha-demethylase (Leishmania infantum) (UniProt A2TEF2); test: Inhibition of Leishmania infantum CYP51 expressed in Escherichia coli using [3-3H]-obtusifoliol as substrate after 60 mins by LC-MS analysis; method in brief: as §2
[24] = Drug uptake in BALB/c mouse heart at 25 mg/kg, po via gavage measured after 2 hrs post dose by LC-MS analysis; format: ADME, organism-based; conditions: in vivo
[25] = Drug uptake in BALB/c mouse spleen at 25 mg/kg, po via gavage measured after 2 hrs post dose by LC-MS analysis; format: ADME, organism-based; conditions: in vivo
[26] = Drug uptake in BALB/c mouse blood at 25 mg/kg, po via gavage measured after 2 hrs post dose by LC-MS analysis; format: ADME, organism-based; conditions: in vivo
[27] = Drug uptake in BALB/c mouse liver at 25 mg/kg, po via gavage measured after 2 hrs post dose by LC-MS analysis; format: ADME, organism-based; conditions: in vivo
[28] = biological target: Lanosterol 14-alpha-demethylase (Trypanosoma brucei brucei (strain 927/4 GUTat10.1)) (UniProt Q385E8); test: Inhibition of Trypanosoma brucei […] CYP51 expressed in Escherichia coli using [3-3H]-obtusifoliol as substrate after 60 mins by LC-MS analysis; method in brief: as §2
Chain of Lanosterol 14-alpha-demethylase (Trypanosoma brucei brucei (strain 927/4 GUTat10.1)) (Q385E8 1-481): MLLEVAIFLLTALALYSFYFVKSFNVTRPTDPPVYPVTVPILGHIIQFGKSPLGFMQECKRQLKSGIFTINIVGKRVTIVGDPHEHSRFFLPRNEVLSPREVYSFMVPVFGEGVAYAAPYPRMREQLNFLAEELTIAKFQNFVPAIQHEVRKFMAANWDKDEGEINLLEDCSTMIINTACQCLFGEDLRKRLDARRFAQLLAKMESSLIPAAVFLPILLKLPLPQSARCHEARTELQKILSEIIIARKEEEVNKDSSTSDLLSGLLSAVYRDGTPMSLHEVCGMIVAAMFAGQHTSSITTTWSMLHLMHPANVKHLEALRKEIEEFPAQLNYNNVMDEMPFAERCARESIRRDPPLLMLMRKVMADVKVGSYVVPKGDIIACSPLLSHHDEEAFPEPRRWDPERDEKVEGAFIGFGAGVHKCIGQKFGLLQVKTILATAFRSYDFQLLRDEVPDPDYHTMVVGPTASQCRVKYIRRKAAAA

Chain of Sterol 14-alpha demethylase (Trypanosoma cruzi (strain CL Brener)) (Q7Z1V1 whole entry, looked up): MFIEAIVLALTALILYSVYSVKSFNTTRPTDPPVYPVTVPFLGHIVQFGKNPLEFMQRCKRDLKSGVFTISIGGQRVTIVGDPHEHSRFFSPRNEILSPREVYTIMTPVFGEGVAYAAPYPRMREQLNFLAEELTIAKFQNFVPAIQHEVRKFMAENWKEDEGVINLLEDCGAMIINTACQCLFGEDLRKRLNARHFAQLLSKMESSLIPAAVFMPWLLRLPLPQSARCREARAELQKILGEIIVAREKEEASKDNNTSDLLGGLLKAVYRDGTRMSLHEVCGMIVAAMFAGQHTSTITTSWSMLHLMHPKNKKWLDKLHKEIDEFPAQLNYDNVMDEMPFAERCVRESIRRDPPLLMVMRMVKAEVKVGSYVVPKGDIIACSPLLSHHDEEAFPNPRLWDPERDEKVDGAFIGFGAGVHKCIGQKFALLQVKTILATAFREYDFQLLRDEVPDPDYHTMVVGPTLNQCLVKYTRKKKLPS
Chain of Putative lanosterol 14-alpha-demethylase (Leishmania infantum) (A2TEF2 1-480): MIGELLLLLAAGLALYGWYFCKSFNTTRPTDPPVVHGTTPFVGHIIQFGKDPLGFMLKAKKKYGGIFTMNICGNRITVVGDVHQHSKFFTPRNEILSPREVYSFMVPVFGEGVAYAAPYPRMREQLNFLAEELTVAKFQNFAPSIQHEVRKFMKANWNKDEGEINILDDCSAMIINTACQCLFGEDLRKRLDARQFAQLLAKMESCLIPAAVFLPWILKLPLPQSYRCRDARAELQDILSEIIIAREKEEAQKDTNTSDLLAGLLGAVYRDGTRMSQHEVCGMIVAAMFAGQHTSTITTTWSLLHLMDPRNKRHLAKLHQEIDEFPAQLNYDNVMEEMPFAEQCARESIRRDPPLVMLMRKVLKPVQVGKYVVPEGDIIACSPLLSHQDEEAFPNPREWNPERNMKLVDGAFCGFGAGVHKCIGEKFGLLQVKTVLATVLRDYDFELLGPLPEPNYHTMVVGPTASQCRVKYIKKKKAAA

Compound	CLhep predicted at 1 µM [1]	CLhep predicted at 1 µM [2]	concentration at 4 h [4]	concentration at 4 h [5]	logP [6]	CLint scaled at 1 µM [7]	CLint scaled at 1 µM [9]	Cmax [11]	concentration at 4 h [12]	concentration at 4 h [13]	concentration at 4 h [14]	concentration at 4 h [15]	CLint scaled at 1 µM [16]	CLhep predicted at 1 µM [18]	other results
O=C(N[C@@H](Cn1ccnc1)c1ccc(-c2ccc(F)cc2)cc1Cl)c1ccc(-c2nnc(-c3ccncc3)o2)cc1	47.1 mL/min/kg	29.9 mL/min/kg	1000 nM	400 nM	5.27	52.3 mL/min/kg	99 mL/min/kg	< 100 nM	100 nM	< 100 nM	< 100 nM	< 100 nM	23.5 mL/min/kg	11.1 mL/min/kg	Drug metabolism [3]: Metabolite_Detected; half-life at 1 µM ([8]; CD1, mouse, liver microsomes): 55 min; half-life at 1 µM ([10]; liver microsomes): 53 min; half-life at 1 µM ([17]; Sprague-Dawley, liver microsomes): 54 min
CS(=O)(=O)c1ccc(-c2ccc([C@H](Cn3ccnc3)NC(=O)c3ccc(-c4nnc(-c5ccccc5)o4)cc3)c(Cl)c2)cc1	52.6 mL/min/kg	31.7 mL/min/kg	< 100 nM	< 100 nM	4.39	58.1 mL/min/kg	127 mL/min/kg	< 100 nM	< 100 nM	< 100 nM	< 100 nM	< 100 nM	11.6 mL/min/kg	7.46 mL/min/kg	Drug uptake [19]: Not Active; concentration at 2 h [20]: 130000 nM; inhibition [21]: inactive; Drug uptake [22]: Not Active; t1/2 ([8]; mouse, microsomes, 1 µM): 43 min; t1/2 ([10]; microsomes, 1 µM): 108 min; inhibition [23]: inactive; Drug uptake [24]: Not Active; Drug uptake [25]: Not Active; Drug uptake [26]: Not Active; t1/2 ([17]; microsomes, 1 µM): 48 min; Drug uptake [27]: Not Active; inhibition [28]: inactive
